In ChEMBL document CHEMBL1153602, “Photochemical electrocyclisation of 3-vinylindoles to pyrido[2,3-a]-, pyrido[4,3-a]- and thieno[2,3-a]-carbazoles: design, synthesis, DNA binding and antitumor cell cytotoxicity” (2009):
The source made the active and inactive calls. No cut-off for these calls is given here.

Key:
Nucleic Acid [1] = test: Binding affinity to poly(dA).poly(dT) duplex DNA assessed as change in thermal melting temperature at compound to DNA ratio of 0.25 by UV-vis spectroscopy; type: nucleic-acid assay
Nucleic Acid [2] = test: Binding affinity to pBS 117bp DNA by DnaseI footprinting assay; type: nucleic-acid assay
How it was run: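 Ligand and fragment were pre-incubated 15 min at 37 °C, then digested with DNase I at 0.001 unit/ml in 20 mM NaCl, 2 mM MgCl2, 2 mM MnCl2, pH 7.3. Products were resolved on a denaturing 8% polyacrylamide/8 M urea gel, with a G-track marker.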

Calf thymus DNA [3] = test: Binding affinity to calf thymus DNA assessed as change in melting temperature at a compound to DNA molar ratio of 0.1 by UV-vis spectroscopy; type: nucleic-acid assay; conditions: Bos taurus
How it was run: (§1)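 UV absorbance of DNA at 260 nm recorded every minute from 20 to 100 °C, ramping 1 °C/min in a thermostated quartz cell. Tm is taken as the midpoint of the hyperchromic transition. ΔTm = Tm(DNA+drug) − Tm(DNA alone). Calf-thymus DNA or poly(dAdT)2 was used at DNA/drug ratios from 0.1 to 1.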

HT-29 [4] = test: Cell cycle arrest in human HT-29 cells assessed as accumulation at G2/M phase after 24 hrs using PI staining by flow cytometry; type: functional, cell-based
How it was run: (§2)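 HT-29 cells, 3×10^5 per sample in exponential growth, were exposed to graded drug concentrations for 24 h. Cells were then trypsinised, fixed in 70% ethanol and stained 30 min in the dark with propidium iodide (50 µg/ml) plus RNase (100 µg/ml). DNA content was measured by flow cytometry, quantifying cell-cycle phases and the sub-G1 fraction.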

Calf thymus DNA [5] = test: Binding affinity to calf thymus DNA assessed as change in melting temperature at a compound to DNA molar ratio of 0.25 by UV-vis spectroscopy; type: nucleic-acid assay; conditions: Bos taurus; how it was run: as §1
HT-29 [6] = test: Growth inhibition of human HT-29 cells by MTS assay; type: functional
How it was run: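 HT-29 cells, 3×10^3 per well, were seeded 24 h before treatment with compound at 1 nM–100 µM, run as 3 series of duplicate or triplicate points. After 72 h at 37 °C, MTS tetrazolium was added for 2 h and absorbance read at 492 nm. GC50 is the concentration halving cell number versus untreated control wells.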

Calf thymus DNA [7] = test: Binding affinity to calf thymus DNA assessed as negative dichroic signal at phosphate/drug ratio by circular dichroism spectra; type: nucleic-acid assay; conditions: Bos taurus
How it was run: (§3)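 Circular dichroism of drug at […] in 1 ml of 1 mM sodium cacodylate, pH 7.0, with or without CT-DNA at 10–200 µM. Phosphate/compound ratio ran from 0.4 to 8. The induced CD signal in the ligand absorption region was recorded.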

Calf thymus DNA [8] = test: Binding affinity to calf thymus DNA assessed as change in melting temperature at a compound to DNA molar ratio of 0.5 by UV-vis spectroscopy; type: nucleic-acid assay; conditions: Bos taurus; how it was run: as §1
Calf thymus DNA [9] = test: Binding affinity to calf thymus DNA assessed as quenching constant by fluorescence spectroscopy; type: nucleic-acid assay; conditions: Bos taurus
How it was run: (§4)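 Drug at a fixed 20 µM in 1 ml BPE buffer in a 10 mm quartz cuvette, titrated with CT-DNA at 10–200 µM base pairs. Excitation was set at each compound's own wavelength (276–319 nm). Constants came from Stern–Volmer plots of F0/F against CT-DNA concentration, with the slope taken as Ksv.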

Nucleic Acid [10] = test: Binding affinity to poly(dA).poly(dT) duplex DNA assessed as change in thermal melting temperature at compound to DNA ratio of 1 by UV-vis spectroscopy; type: nucleic-acid assay
Calf thymus DNA [11] = test: Binding affinity to calf thymus DNA assessed as change in melting temperature at a compound to DNA molar ratio of 1 by UV-vis spectroscopy; type: nucleic-acid assay; conditions: Bos taurus; how it was run: as §1
Nucleic Acid [12] = test: Binding affinity to poly(dA).poly(dT) duplex DNA assessed as change in thermal melting temperature at compound to DNA ratio of 0.1 by UV-vis spectroscopy; type: nucleic-acid assay
Calf thymus DNA [13] = test: Binding affinity to calf thymus DNA assessed as positive dichroic signal at phosphate/drug ratio by circular dichroism spectra; type: nucleic-acid assay; conditions: Bos taurus; how it was run: as §3
Nucleic Acid [14] = test: Binding affinity to poly(dA).poly(dT) duplex DNA assessed as change in thermal melting temperature at compound to DNA ratio of 0.5 by UV-vis spectroscopy; type: nucleic-acid assay
[15] = biological target: T1, DNA topoisomerase 1 (Homo sapiens) (UniProt P11387); test: Inhibition of human topoisomerase 1-mediated DNA relaxation assessed as lack of nicking form by agarose gel electrophoresis
T1 sequence (whole entry): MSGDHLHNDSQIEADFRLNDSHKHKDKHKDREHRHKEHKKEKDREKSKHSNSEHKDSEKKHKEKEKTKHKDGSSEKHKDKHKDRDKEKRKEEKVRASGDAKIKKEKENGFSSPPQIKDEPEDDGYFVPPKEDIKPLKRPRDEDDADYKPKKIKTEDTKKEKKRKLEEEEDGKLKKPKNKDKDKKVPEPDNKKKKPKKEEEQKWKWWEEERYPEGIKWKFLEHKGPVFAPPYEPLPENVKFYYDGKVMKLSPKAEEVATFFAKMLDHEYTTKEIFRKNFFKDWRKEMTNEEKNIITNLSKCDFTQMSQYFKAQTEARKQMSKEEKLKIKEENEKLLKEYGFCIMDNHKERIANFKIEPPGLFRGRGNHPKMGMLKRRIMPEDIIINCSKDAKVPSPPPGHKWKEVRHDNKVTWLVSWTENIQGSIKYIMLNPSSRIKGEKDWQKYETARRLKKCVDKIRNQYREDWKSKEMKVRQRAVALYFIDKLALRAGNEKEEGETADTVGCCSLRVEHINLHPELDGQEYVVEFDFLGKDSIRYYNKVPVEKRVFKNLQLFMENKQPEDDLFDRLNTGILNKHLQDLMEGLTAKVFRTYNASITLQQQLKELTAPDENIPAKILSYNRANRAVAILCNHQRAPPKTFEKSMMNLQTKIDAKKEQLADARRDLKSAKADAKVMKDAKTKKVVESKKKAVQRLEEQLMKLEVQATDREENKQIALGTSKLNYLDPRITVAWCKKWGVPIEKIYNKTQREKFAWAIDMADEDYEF
How it was run: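 Supercoiled pUC19 (130 ng) was pre-incubated with compound at graded concentrations, or 20 or 50 µM in the cleavage assay. Human topoisomerase I (4 units) was then added for 45 min at 37 °C in 50 mM Tris pH 7.8, 50 mM KCl, 10 mM MgCl2, 1 mM DTT, 1 mM EDTA, 1 mM ATP. Camptothecin (20 µM) served as control. Samples ran on 1% agarose for 2 h at 120 V in TBE, with ethidium bromide either post-stained (relaxation) or included in the gel (cleavage).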

[16] = biological target: DNA topoisomerase 2-alpha (Homo sapiens) (UniProt P11388); test: Inhibition of human topoisomerase 2-mediated DNA relaxation assessed as double stranded break form by agarose gel electrophoresis
How it was run: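 Supercoiled pUC19 (130 ng) with compound at 20 or 50 µM, or etoposide as control, was incubated with human topoisomerase II (4 units) for 45 min at 37 °C in cleavage buffer. The reaction was stopped with 0.25% SDS plus proteinase K for 30 min at 50 °C. DNA forms were separated on 1% agarose containing ethidium bromide in TBE.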

HT-29 [17] = test: Cell cycle arrest in human HT-29 cells assessed as accumulation at G2/M phase at 25 uM after 24 hrs using PI staining by flow cytometry; type: functional, cell-based; how it was run: as §2
HT-29 [18] = test: Cell cycle arrest in human HT-29 cells at 25 uM after 24 hrs using PI staining by flow cytometry
HT-29 [19] = test: Cell cycle arrest in human HT-29 cells assessed as accumulation at S phase at 10 uM after 24 hrs using PI staining by flow cytometry; type: functional; how it was run: as §2
Calf thymus DNA [20] = test: Binding affinity to calf thymus DNA assessed as enhancement constant by fluorescence spectroscopy; type: nucleic-acid assay; conditions: Bos taurus; how it was run: as §4

Sequence of DNA topoisomerase 2-alpha (Homo sapiens) (P11388 whole entry): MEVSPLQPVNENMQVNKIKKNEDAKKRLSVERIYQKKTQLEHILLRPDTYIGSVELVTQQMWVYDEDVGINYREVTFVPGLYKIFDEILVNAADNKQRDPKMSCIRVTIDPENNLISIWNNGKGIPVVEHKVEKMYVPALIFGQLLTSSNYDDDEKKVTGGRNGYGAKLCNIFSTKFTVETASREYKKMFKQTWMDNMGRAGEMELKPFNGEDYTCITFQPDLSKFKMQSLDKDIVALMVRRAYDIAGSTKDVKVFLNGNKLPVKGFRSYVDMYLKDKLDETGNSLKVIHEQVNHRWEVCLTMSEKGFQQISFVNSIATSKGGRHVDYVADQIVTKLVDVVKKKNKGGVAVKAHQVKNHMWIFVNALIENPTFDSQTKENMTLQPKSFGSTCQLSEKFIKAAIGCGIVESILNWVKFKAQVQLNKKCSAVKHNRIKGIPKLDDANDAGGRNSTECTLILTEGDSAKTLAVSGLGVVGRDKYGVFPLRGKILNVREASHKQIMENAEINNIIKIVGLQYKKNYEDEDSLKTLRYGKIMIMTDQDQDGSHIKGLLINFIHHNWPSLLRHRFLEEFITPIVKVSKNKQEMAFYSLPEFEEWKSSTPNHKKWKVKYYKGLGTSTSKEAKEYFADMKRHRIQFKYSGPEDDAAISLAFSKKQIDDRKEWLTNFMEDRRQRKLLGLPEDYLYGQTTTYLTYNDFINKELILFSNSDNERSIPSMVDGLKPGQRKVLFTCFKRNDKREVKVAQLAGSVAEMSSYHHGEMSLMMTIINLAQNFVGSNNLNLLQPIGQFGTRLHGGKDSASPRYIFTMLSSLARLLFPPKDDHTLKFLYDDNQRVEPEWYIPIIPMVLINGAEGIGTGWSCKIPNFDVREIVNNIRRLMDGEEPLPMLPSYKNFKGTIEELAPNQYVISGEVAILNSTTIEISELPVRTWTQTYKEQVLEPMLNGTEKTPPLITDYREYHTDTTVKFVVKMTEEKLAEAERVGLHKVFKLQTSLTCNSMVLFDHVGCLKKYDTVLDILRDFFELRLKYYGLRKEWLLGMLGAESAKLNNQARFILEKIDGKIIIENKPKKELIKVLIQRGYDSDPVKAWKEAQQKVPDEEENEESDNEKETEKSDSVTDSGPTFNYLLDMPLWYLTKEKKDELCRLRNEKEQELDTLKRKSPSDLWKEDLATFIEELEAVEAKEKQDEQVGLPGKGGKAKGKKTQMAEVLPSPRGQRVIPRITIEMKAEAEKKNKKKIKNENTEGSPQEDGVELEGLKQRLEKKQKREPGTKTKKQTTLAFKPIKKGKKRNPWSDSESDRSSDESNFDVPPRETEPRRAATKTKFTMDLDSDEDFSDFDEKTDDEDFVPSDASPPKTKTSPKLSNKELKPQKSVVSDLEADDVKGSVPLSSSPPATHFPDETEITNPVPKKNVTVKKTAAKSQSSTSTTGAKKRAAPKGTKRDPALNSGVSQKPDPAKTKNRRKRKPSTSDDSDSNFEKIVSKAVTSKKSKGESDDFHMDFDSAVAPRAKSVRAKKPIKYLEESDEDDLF

Structure (SMILES)	ΔTm (Nucleic Acid [1]) [°C]	Activity (Nucleic Acid [2])	ΔTm (Calf thymus DNA [3]) [°C]	Activity (HT-29 [4])	ΔTm (Calf thymus DNA [5]) [°C]	GI50 (HT-29 [6]) [µM]	Activity (Calf thymus DNA [7])	ΔTm (Calf thymus DNA [8]) [°C]	KSV (Calf thymus DNA [9]) [×10³ /M]	ΔTm (Nucleic Acid [10]) [°C]	ΔTm (Calf thymus DNA [11]) [°C]	ΔTm (Nucleic Acid [12]) [°C]	Activity (Calf thymus DNA [13])	ΔTm (Nucleic Acid [14]) [°C]	Activity [15]	Activity [16]	Activity (HT-29 [17])	Activity (HT-29 [18])	Activity (HT-29 [19]) [%]	Activity (Calf thymus DNA [20]) [×10³ /M]
CN(C)CCCNC(=O)c1cc2c3cc(Cl)ccc3[nH]c2c2ccncc12	17.3	Active	3.6	Active	6.6	2.2	Active	10.7	9.95	28.3	13.9	10.3	Active	22.7	–	–	–	–	–	–
O=C(NCCCN1CCOCC1)c1cc2c3cccc(Cl)c3[nH]c2c2ncccc12	3.9	inactive	0	–	0.7	–	–	0.4	–	5.3	0.6	2.1	–	5.3	–	–	–	–	–	–
CC[C@@]1(O)C(=O)OCc2c1cc1n(c2=O)Cc2cc3ccccc3nc2-1	–	–	–	–	–	–	–	–	–	–	–	–	–	–	Active	–	–	–	–	–
CN(C)CCCNC(=O)c1cc2c3cc(Cl)ccc3[nH]c2c2ncccc12	9.2	Active	3	–	7.4	9.23	–	8.8	–	27.8	13.2	6.1	–	20.4	Active	Active	Active	Active	26.1	4.84
